# Measured values from ChEMBL document CHEMBL4680268, “Pharmacomodulations of the benzoyl-thiosemicarbazide scaffold reveal antimicrobial agents targeting d-alanyl-d-alanine ligase in bacterio” (Eur J Med Chem, 2020).
# Calls of active or inactive are those of the source. The calls are words filed in the database; no cut-off is given here.
# Experiments:
# Enterococcus faecalis [1] = test: Antibacterial activity against Enterococcus faecalis ATCC 29212 assessed as reduction in bacterial growth incubated for 18 to 24 hrs by broth microdilution method; assay type: functional; conditions: time 18-24 hrs
# Staphylococcus aureus [2] = test: Antibacterial activity against Staphylococcus aureus ATCC 25923 assessed as reduction in bacterial growth incubated for 18 to 24 hrs by broth microdilution method; assay type: functional; conditions: time 18-24 hrs
# Enterococcus faecalis [3] = test: Inhibition of recombinant Enterococcus faecalis C-terminal His6-tagged DdlB expressed in Escherichia coli LMG194 assessed as residual activity using D-Ala as substrate at 100 uM preincubated with enzyme for 30 mins followed by substrate addition and measured after 20 mins by malachite green based colorimetric analysis relative to control; conditions: time 50.0 min
# Summary of the method: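 Purified E. faecalis His-tagged DdlB (20 mg/L) preincubated 30 min at 30 °C with 100 µM compound and 500 µM ATP in 20 mM Tris-HCl pH 7.4, 10 mM MgCl₂, 10 mM KCl, 10% DMSO; 1 mM D-Ala added, 20 min at 30 °C. Phosphate detected with malachite green reagent, A650 after 25 min dark; residual activity versus no-inhibitor control, triplicate.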
# [4] = Inhibition of recombinant Enterococcus faecalis C-terminal His6-tagged DdlB expressed in Escherichia coli LMG194 using D-Ala as substrate preincubated with enzyme for 30 mins followed by substrate addition and measured after 20 mins by malachite green based colorimetric analysis
# Summary of the method: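 DdlB (20 mg/L) malachite green phosphate assay: enzyme, inhibitor and 500 µM ATP preincubated 30 min at 30 °C in Tris-HCl pH 7.4 buffer with MgCl₂, KCl and 10% DMSO, then 1 mM D-Ala for 20 min; A650 read. IC₅₀ from 11 concentrations, also run with 0.01% Triton X-100; mean ± SD of triplicates, n ≥ 2; EC₅₀ given where maximal inhibition stayed below 50%.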
# Staphylococcus aureus [5] = test: Antibacterial activity against hospital-acquired vancomycin resistant Staphylococcus aureus VRS-1 assessed as reduction in bacterial growth incubated for 18 to 24 hrs by broth microdilution method; assay type: functional; conditions: time 18-24 hrs
# Summary of the method: (§1)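 Broth microdilution in cation-adjusted Mueller-Hinton broth per CLSI; inoculum 10⁶ bacteria/mL. Two-fold serial dilutions, compound in broth with 5% DMSO mixed 1:1 with bacterial suspension, giving 2.5% DMSO final. Top concentration 0.1, 0.4 or 0.8 mM depending on solubility. Incubated 18–24 h at 37 °C. MIC = lowest concentration preventing visible growth.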
# Staphylococcus aureus [6] = test: Antibacterial activity against community-acquired methicillin and erythromycin resistant Staphylococcus aureus SA325 assessed as reduction in bacterial growth incubated for 18 to 24 hrs by broth microdilution method; assay type: functional; conditions: time 18-24 hrs; summary of the method: as §1
# Pseudomonas aeruginosa = test: Antibacterial activity against Pseudomonas aeruginosa PAO1 assessed as reduction in bacterial growth incubated for 18 to 24 hrs by broth microdilution method; assay type: functional, organism-based; conditions: time 18-24 hrs
# Summary of the method: (§2)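 Microdilution in cation-adjusted Mueller-Hinton broth per CLSI; two-fold compound series in CAMHB with 5% DMSO mixed 1:1 with bacterial suspension, giving 10⁶ bacteria/mL inoculum and 2.5% DMSO final. Top concentrations 0.1, 0.4 or 0.8 mM depending on solubility. Incubated 18–24 h at 37 °C; MIC read as lowest concentration preventing visible growth.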
# Enterococcus faecalis [7] = test: Antibacterial activity against vancomycin resistant Enterococcus faecalis BM4575 harboring VanE genotype, constitutive expression of Ddl and VanE D-Ala-D-Ser ligase assessed as reduction in bacterial growth incubated for 18 to 24 hrs by broth microdilution method; assay type: functional; conditions: time 18-24 hrs; summary of the method: as §1
# Staphylococcus aureus [8] = test: Antibacterial activity against hospital-acquired methicillin/ciprofloxacin and moxifloxacin resistant Staphylococcus aureus SA481 assessed as reduction in bacterial growth incubated for 18 to 24 hrs by broth microdilution method; assay type: functional; conditions: time 18-24 hrs; summary of the method: as §1
# Staphylococcus aureus [9] = test: Antibacterial activity against methicillin and linezolid resistant Staphylococcus aureus NRS119 assessed as reduction in bacterial growth incubated for 18 to 24 hrs by broth microdilution method; assay type: functional; conditions: time 18-24 hrs; summary of the method: as §1
# Enterococcus faecalis [10] = test: Antibacterial activity against vancomycin resistant Enterococcus faecalis BM4390 harboring VanB mutant with inactive Ddl and constitutive expression of D-Ala-D-Lac assessed as reduction in bacterial growth incubated for 18 to 24 hrs by broth microdilution method; assay type: functional; conditions: time 18-24 hrs; summary of the method: as §1
# Klebsiella pneumoniae = test: Antibacterial activity against Klebsiella pneumoniae ATCC700603 assessed as reduction in bacterial growth incubated for 18 to 24 hrs by broth microdilution method; assay type: functional, organism-based; conditions: 700603, time 18-24 hrs; summary of the method: as §2
# Escherichia coli = test: Antibacterial activity against Escherichia coli ATCC 25922 assessed as reduction in bacterial growth incubated for 18 to 24 hrs by broth microdilution method; assay type: functional, organism-based; conditions: time 18-24 hrs; summary of the method: as §2
# Staphylococcus aureus [11] = test: Antibacterial activity against methicillin resistant and vancomycin intermediate resistant Staphylococcus aureus MU50 assessed as reduction in bacterial growth incubated for 18 to 24 hrs by broth microdilution method; assay type: functional; conditions: time 18-24 hrs; summary of the method: as §1
# Enterococcus faecalis [12] = test: Antibacterial activity against vancomycin resistant Enterococcus faecalis JH2-2::C1 harboring constitutive expression of Ddl and vanB ligase assessed as reduction in bacterial growth incubated for 18 to 24 hrs by broth microdilution method; assay type: functional; conditions: time 18-24 hrs; summary of the method: as §1
# Cell membrane = test: Disruption of bacterial cell membrane in Staphylococcus aureus ATCC 25923 assessed as increase in PI uptake at 1 to 5 times MIC measured every 10 mins for 2 hrs by PI dye based spectrophotometry
# Summary of the method: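 Mid-log S. aureus ATCC 25923 (grown in MHB from OD₆₀₀ 0.05) washed into BET buffer (pH 7.5) at 1.11×10⁶ CFU/mL with 12 nM propidium iodide; compound at 1, 2, 5× MIC, 5% DMSO final. SDS 0.5% positive, buffer negative control. Fluorescence (ex 532/em 620 nm) read in the dark every 10 min for 2 h; triplicate.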
SMILES,MIC (Enterococcus faecalis [1]) [µM],MIC (Staphylococcus aureus [2]) [µM],Activity (Enterococcus faecalis [3]) [%],IC50 [4] [nM],MIC (Staphylococcus aureus [5]) [µM],MIC (Staphylococcus aureus [6]) [µM],Activity (Pseudomonas aeruginosa),MIC (Enterococcus faecalis [7]) [µM],MIC (Staphylococcus aureus [8]) [µM],MIC (Staphylococcus aureus [9]) [µM],MIC (Enterococcus faecalis [10]) [µM],Activity (Klebsiella pneumoniae),Activity (Escherichia coli),MIC (Staphylococcus aureus [11]) [µM],MIC (Enterococcus faecalis [12]) [µM],Activity (Cell membrane)
Nc1ccccc1-c1n[nH]c(=S)n1-c1ccccc1,> 800,> 800,> 100,–,–,–,–,–,–,–,–,–,–,–,–,–
COc1ccc(O)c(-c2n[nH]c(=S)n2-c2ccccc2)c1,> 800,> 800,> 50,133000,–,–,–,–,–,–,–,–,–,–,–,–
O=C(NNC(=S)Nc1ccc(Cl)c(Cl)c1)c1ccccc1,> 100,> 100,> 100,–,–,–,–,–,–,–,–,–,–,–,–,–
Oc1ccccc1-c1nnc(S)n1-c1ccccc1,> 800,> 800,> 100,–,–,–,–,–,–,–,–,–,–,–,–,–
Fc1ccc2c(c1F)Oc1ccccc1-c1n[nH]c(=S)n1-2,> 400,> 400,> 100,–,–,–,–,–,–,–,–,–,–,–,–,–
O=C(NNC(=S)Nc1ccc(F)c(F)c1F)c1ccccc1O,200,200,–,640,400,400,inactive,400,400,400,> 400,inactive,inactive,400,> 400,–
O=C(NNC(=S)Nc1ccc(C(F)(F)F)cc1)c1ccccc1O,50,50,–,630,100,100,inactive,100,100,100,> 100,inactive,inactive,100,100,–
CC(=O)NC[C@H]1CN(c2ccc(N3CCOCC3)c(F)c2)C(=O)O1 [LINEZOLID],–,–,–,–,–,–,–,–,–,190,–,–,–,3,–,–
O=C(NNC(=S)Nc1ccc(Cl)c(Cl)c1)c1ccccc1O,50,100,–,1170,50,50,inactive,50,100,50,50,inactive,inactive,100,100,inactive
Oc1ccccc1-c1nnc(Nc2ccc(Cl)c(Cl)c2)s1,> 100,> 100,> 100,–,–,–,–,–,–,–,–,–,–,–,–,–
COc1ccccc1C(=O)NNC(=S)Nc1ccc(Cl)c(Cl)c1,> 100,> 100,> 100,–,–,–,–,–,–,–,–,–,–,–,–,–
O=C(NNC(=S)Nc1ccc(F)cc1)c1ccccc1O,200,> 100,–,890,> 100,> 100,inactive,> 100,> 100,> 100,> 100,inactive,inactive,> 100,> 100,–
Oc1ccccc1NC(=S)Nc1ccc(Cl)c(Cl)c1,50,25,> 100,–,100,50,inactive,100,50,50,50,inactive,inactive,50,50,–
CN[C@H](CC(C)C)C(=O)N[C@H]1C(=O)N[C@@H](CC(N)=O)C(=O)N[C@H]2C(=O)N[C@H]3C(=O)N[C@H](C(=O)N[C@H](C(=O)O)c4cc(O)cc(O)c4-c4cc3ccc4O)[C@H](O)c3ccc(c(Cl)c3)Oc3cc2cc(c3O[C@@H]2O[C@H](CO)[C@@H](O)[C@H](O)[C@H]2O[C@H]2C[C@](C)(N)[C@H](O)[C@H](C)O2)Oc2ccc(cc2Cl)[C@H]1O [VANCOMYCIN],–,–,–,–,> 175,–,–,–,–,0.7,700,–,–,5,350,–
